Laboratory results from paper PMC10664564 (Chemical Science, 2023).
Each block holds one compound with its values, some of them ahead of it.

Columns and labels:
SQS = biological target: T1, SQS (Homo sapiens, UniProt P37268); test: Western blot of SQS protein levels in HeLa cells; format: cell-based; conditions: 18 h, 10 μM
T1 sequence (P37268 1-417): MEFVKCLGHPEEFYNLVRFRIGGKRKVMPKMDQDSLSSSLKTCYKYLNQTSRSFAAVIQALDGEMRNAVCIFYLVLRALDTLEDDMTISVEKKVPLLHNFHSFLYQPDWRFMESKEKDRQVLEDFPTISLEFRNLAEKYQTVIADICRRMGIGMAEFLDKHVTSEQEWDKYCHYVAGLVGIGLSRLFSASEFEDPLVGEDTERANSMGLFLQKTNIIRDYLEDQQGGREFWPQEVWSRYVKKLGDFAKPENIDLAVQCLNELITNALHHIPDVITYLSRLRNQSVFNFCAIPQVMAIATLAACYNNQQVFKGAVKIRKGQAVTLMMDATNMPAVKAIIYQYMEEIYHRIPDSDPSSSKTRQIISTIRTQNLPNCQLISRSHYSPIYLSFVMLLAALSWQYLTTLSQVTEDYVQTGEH
In short: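 HeLa cells were exposed to test compound, usually for 18 h, and SQS was detected by western blot (n = 2–4). DC50 and Dmax came from an 18 h dose–response (n = 4, mean ± SEM). A time course used 10 μM. Inhibitor arms were pre-incubated 2 h with MG132 (20 μM), chloroquine (20 μM) or MLN4924 (5 μM). A turnover arm used cycloheximide at 100 μg mL−1.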

[1] = phase II and III clinical trials, development stopped; cited from earlier work
HeLa cells = test: Cell viability assay ± MBCD; format: cell-based, human; conditions: 72 h
In short: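 HeLa cells grown 72 h in FBS-containing medium with methyl β-cyclodextrin at 3 mM (a concentration set as non-toxic for HeLa), treated with a range of test compound concentrations; viability read; n = 3, mean ± SD of one biological replicate shown.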

Recombinant SQS (31-370) = biological target: T2, Recombinant SQS (31-370) (Homo sapiens, UniProt P37268); test: In vitro SQS activity assay; format: biochemical; conditions: compound at 1 μM, positive control
T2 sequence (P37268 31-370): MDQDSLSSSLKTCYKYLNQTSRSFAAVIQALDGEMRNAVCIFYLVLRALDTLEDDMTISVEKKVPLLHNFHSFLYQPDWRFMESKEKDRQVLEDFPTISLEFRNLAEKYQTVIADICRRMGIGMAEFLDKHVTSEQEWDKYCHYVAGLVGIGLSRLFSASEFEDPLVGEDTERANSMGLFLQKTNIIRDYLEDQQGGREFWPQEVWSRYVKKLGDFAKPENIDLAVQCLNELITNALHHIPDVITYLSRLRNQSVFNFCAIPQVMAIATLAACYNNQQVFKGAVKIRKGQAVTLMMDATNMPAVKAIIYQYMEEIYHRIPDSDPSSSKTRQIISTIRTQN

SQS levels, tool compound alone (SQS): marked accumulation of SQS
SMILES: CCNCCN(CC)c1nc(Nc2ccc3ncoc3c2)nc(N[C@@H](C)C2CCCCC2)n1 [LS-102]

SMILES: COc1cccc([C@H]2O[C@H](CC(=O)N3CCC(CC(=O)O)CC3)C(=O)N(CC(C)(C)COC(C)=O)c3ccc(Cl)cc32)c1OC [TAK-475, lapaquistat acetate]
clinical safety finding [1]: hepatotoxicity accompanied by elevated bilirubin levels

inhibition of SQS activity (Recombinant SQS (31-370)): completety inhibited the reaction
SMILES: C=C(CC[C@]12O[C@H](C(=O)O)[C@@](O)(C(=O)O)[C@](C(=O)O)(O1)[C@H](OC(=O)/C=C/[C@@H](C)C[C@@H](C)CC)[C@H]2O)[C@@H](OC(C)=O)[C@H](C)Cc1ccccc1 [ZAA, zaragozic acid A]
cell viability under cholesterol depletion (HeLa cells; MBCD 3 mM, 5 and 10 μM): completely abolish cell viability
cell viability (HeLa cells; standard conditions (DMEM 10% FBS)): neither ZAA nor KY02111 adversely affected cell viability
